Experimental findings from PubChem BioAssay are described below.

Assay [1] can be described thus: Her2 expression decrease, cell viability multiplex – SKBR3 breast tumor cells, AlphaScreen, ATP viability, primary screen (AID 461;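 active means Her2 level under about 52% in both replicate screens, with viability over 70% of control, limit read from the data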;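 on Her2 level: lower value means less Her2 protein in the cells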;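 on viability: percent of carrier control wells set as 100% viability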). The note with it: SKBR3 Her2 protein level, 18-24 h, measured here: SKBR3 viability, ATP luminescence, at 10 µM. For orientation: In Alpha technology, singlet oxygen from a donor bead excites a nearby acceptor bead.
In assay [2] the target is Receptor tyrosine-protein kinase erbB-2 (Homo sapiens) (UniProt P04626). The description is as above. Conditions: 18-24 h, at 10 µM, stronger effect = lower value.
Chain of Receptor tyrosine-protein kinase erbB-2 (Homo sapiens) (P04626 whole entry, looked up): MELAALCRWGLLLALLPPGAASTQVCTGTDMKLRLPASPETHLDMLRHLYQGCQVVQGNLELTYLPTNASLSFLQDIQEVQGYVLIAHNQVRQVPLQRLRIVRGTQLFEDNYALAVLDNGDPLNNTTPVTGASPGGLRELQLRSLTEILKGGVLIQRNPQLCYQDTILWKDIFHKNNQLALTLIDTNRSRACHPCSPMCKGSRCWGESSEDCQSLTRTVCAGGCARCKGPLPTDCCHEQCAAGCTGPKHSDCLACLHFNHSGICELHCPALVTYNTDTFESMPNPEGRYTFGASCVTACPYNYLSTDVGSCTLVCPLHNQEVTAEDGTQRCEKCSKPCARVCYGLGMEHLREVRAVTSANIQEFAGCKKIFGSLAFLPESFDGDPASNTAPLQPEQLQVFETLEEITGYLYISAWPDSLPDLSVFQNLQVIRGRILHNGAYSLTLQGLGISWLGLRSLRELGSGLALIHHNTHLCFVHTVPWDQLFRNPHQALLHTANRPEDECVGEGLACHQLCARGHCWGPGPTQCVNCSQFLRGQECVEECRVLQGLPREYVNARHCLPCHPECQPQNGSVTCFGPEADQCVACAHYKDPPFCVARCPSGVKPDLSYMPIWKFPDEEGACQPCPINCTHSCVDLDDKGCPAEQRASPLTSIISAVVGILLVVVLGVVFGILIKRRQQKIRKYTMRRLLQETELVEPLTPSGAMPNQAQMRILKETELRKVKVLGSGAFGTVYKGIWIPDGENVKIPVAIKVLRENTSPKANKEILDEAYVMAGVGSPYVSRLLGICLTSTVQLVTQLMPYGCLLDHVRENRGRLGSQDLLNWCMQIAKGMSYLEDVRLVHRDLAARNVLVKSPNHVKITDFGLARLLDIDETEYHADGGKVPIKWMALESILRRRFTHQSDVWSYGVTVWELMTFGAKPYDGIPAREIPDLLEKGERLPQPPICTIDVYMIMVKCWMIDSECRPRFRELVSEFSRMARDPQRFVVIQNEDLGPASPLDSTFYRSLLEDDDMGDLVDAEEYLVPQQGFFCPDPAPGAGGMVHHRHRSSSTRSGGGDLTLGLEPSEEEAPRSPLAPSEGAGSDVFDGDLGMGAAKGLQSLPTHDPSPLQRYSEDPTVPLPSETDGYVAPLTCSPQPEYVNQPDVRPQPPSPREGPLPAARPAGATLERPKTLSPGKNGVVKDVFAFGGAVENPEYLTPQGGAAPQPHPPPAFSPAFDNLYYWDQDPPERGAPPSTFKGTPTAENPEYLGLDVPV
The nature of assay [3]: reduced viability of SK-BR-3 breast cancer cells – cell-based, 24 h, human, pilot screen (AID 572;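 active means viability at or below 10% of carrier control in both of two separate runs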;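 further: compound exposure lasted between 18 and 24 h rather than exactly 24 h; 100% = carrier-treated control wells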). Conditions: SK-BR-3 viability, CellTiter-Glo luminescence, at 10 µM, stronger effect = lower value. In general terms: In ATP-based viability assays light output follows the ATP content of the culture.
Assay [4] in a line: HUVEC growth inhibition – cell-based, human, primary screen (AID 575;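 active means viability at or below 30% in both replicate assays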;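 further: 100% = median of untreated cell wells with 0.1% DMSO on each plate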). Conditions: HUVEC proliferation, CellTiter-Glo luminescence, 72 h; at 10 µM; stronger effect = lower value. In outline: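 material = primary HUVEC, no more than 12 passages | input = 1250 cells per well | controls = vehicle and MePR control wells | measured by = CTG luminescence | times = 72 h compound incubation | format = collagen-coated 384-well format | read-out = % viability vs DMSO wells | doses = single 10 µM dose, 0.1% DMSO, from 5x medium stock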

Assay [5] can be described thus: H69AR cell proliferation blockers – human, duplicate replicates, primary screen (AID 580;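 active means viability at or under a set limit in both replicates, limit being median viability minus 3 SD, cut at about 48% in these data, passing the limit was not always enough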;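 further: 100% = mean luminescence of untreated wells and 0% = no signal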). The note with it: H69AR lung tumor cells viability, ATP luminescence, 72 h; at 10 µM; stronger effect = lower value.
The nature of assay [6]: MRP1 drug-resistance reversers in H69AR cells – cell-based, doxorubicin co-treatment, pilot screen (AID 601). The note with it: CellTiter-Glo, 72 h, at 10 µM; for differential viability (reversal): stronger effect = higher value.
Assay [7] is described as follows: yeast transport mutant growth inhibition pilot in 384-well plates, post-Golgi transport modulator project (AID 636; in the data active means inhibition above about 31%). Conditions: absorbance 615 nm, about 18 h, stronger effect = higher value.
The nature of assay [8]: growth suppression of yeast trafficking mutant, preliminary HTS, modulators of trafficking downstream of Golgi apparatus project, 1536-format plate, OD 615 nm (AID 637; in the data active means inhibition above about 30%). Conditions: yeast transport mutant growth, absorbance 615 nm, 18 h; stronger effect = higher value.
The mark [9] stands for this setting: H69AR cells + 2 uM doxorubicin, measured here: viability with 2 uM doxorubicin, stronger effect = lower value.
Setting [10] is: H69AR cells, compound alone cytotoxicity.

The source made the active and inactive calls.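 How the source made its calls, unless noted: active means viability loss from added drug above about 55%, and viability with drug at most 40%, in both replicates (limit read from the data, passing the limit was not always enough); inconclusive means both conditions met in only one replicate; inactive means neither replicate meets both conditions.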

By viability is commonly meant a read-out of living cells in per cent, often relative to untreated cells. By inhibition is commonly meant the change of the read-out against control, counted positive when it falls. For the compound `O=C(NCC1COc2ccccc2O1)C1CCCN(S(=O)(=O)c2cnc[nH]2)C1` (stereo not given), the viability in assay [1] is 88%; in assay [3], 88% (inactive); in assay [4] it was 91.9% (inactive); in assay [5], 109% (inactive); in assay [6] (setting [9]), 89.7%; in assay [6] (setting [10]), 109%. For the same compound, the Her2 level in assay [2] was 101% (inactive). Also, the differential viability (reversal) in assay [6] (H69AR cells + 2 uM doxorubicin) is 18.9% (inactive). Further, the results for the inhibition in assay [7] and in assay [8] were -2.13% (inactive) and -2.95% (inactive), respectively.
As to `CCCS(=O)(=O)N1CCN(Cc2ccc(OCc3ccccc3)c(OC)c2)CC1`, the viability in assay [1] is 84.5%; in assay [3] it was 84.5% (inactive); in assay [4] it was 105% (inactive); in assay [5] it was 87.8% (inactive); in assay [6] (setting [9]), 93.1%; in assay [6] (setting [10]), 87.8%. For the same compound, the Her2 level in assay [2] is 114% (inactive). The differential viability (reversal) in assay [6] (H69AR cells + 2 uM doxorubicin) is -5.26% (inactive). The inhibition in assay [7] is 4.19% (inactive); in assay [8], 30.2% (active).
Consider `CCc1[nH]nc2c1C(c1cccc(OC(=O)N3CCOCC3)c1)C(C#N)=C(N)O2` (stereo not given), for which the viability is 133% in assay [1]; 133% (inactive) in assay [3]; 103% (inactive) in assay [4]; 89.5% (inactive) in assay [5]; 98.8% in assay [6] (setting [9]); 89.5% in assay [6] (setting [10]). Moreover, the Her2 level in assay [2] was 124% (inactive). For the same compound, in assay [6] (H69AR cells + 2 uM doxorubicin), the differential viability (reversal) is -9.21% (inactive). Also, the inhibition in assay [7] is -3.42% (inactive); in assay [8], 0.95% (inactive).
As for `CCOC(=O)Nc1sc(=S)n(C)c1C`, the viability in assay [1] is 92.5%; in assay [3], 92.5% (inactive); in assay [4], 104% (inactive); in assay [5], 98% (inactive); in assay [6] (setting [9]), 94.9%; in assay [6] (setting [10]) it was 98%. The Her2 level in assay [2] is 96% (inactive). Further, in assay [6] (H69AR cells + 2 uM doxorubicin), the differential viability (reversal) was 3.1% (inactive). The values for the inhibition in assay [7] and in assay [8] were -3.95% (inactive) and 0.16% (inactive), respectively.
Take `CCc1ccccc1N=C1SCC(=O)N1C`: the viability in assay [1] was 96.5%; in assay [3] it was 96.5% (inactive); in assay [4], 87.9% (inactive); in assay [5], 97% (inactive); in assay [6] (setting [9]), 86.8%; in assay [6] (setting [10]) it was 97%. Also, the Her2 level in assay [2] was 102% (inactive). The differential viability (reversal) in assay [6] (H69AR cells + 2 uM doxorubicin) is 10.1% (inactive). Moreover, the inhibition was -6.67% (inactive) in assay [7] and -4.26% (inactive) in assay [8].
For the compound `Cc1ccc(N(CC(=O)NCC2CCCO2)S(C)(=O)=O)cc1Cl` (stereo not given), the viability was 106% in assay [1]; 106% (inactive) in assay [3]; 99.1% (inactive) in assay [4]; 89.2% (inactive) in assay [5]; 92.6% in assay [6] (setting [9]); 89.2% in assay [6] (setting [10]). The Her2 level in assay [2] was 82.5% (inactive). Further, the differential viability (reversal) in assay [6] (H69AR cells + 2 uM doxorubicin) was -3.35% (inactive). In addition, the inhibition is 1.41% (inactive) in assay [7] and -3% (inactive) in assay [8].
Take `Cc1cccc(C(OC(=O)c2ccco2)C(=O)NCc2ccccc2)n1` (stereo not given): the viability in assay [1] was 102%; in assay [3], 102% (inactive); in assay [4], 86.6% (inactive); in assay [5], 96.1% (inactive); in assay [6] (setting [9]), 88.3%; in assay [6] (setting [10]), 96.1%. Moreover, the Her2 level in assay [2] was 90% (inactive). Besides, the differential viability (reversal) in assay [6] (H69AR cells + 2 uM doxorubicin) was 7.79% (inactive). In addition, the inhibition in assay [7] was -2.03% (inactive); in assay [8], -1.64% (inactive).
Take `CC12CN3CC(C)(CN(C1)C3c1cc(Br)ccc1O)C2=O` (stereo not given): the viability is 95.5% in assay [1]; 95.5% (inactive) in assay [3]; 87% (inactive) in assay [4]; 100% (inactive) in assay [5]; 98.9% in assay [6] (setting [9]); 100% in assay [6] (setting [10]). Further, the Her2 level in assay [2] is 124% (inactive). Besides, the differential viability (reversal) in assay [6] (H69AR cells + 2 uM doxorubicin) was 1.15% (inactive). Moreover, the inhibition was -0.65% (inactive) in assay [7] and -3.83% (inactive) in assay [8].
Turning to `O=C(Nc1cccc2ccccc12)N1CCOCC1`, the viability in assay [1] was 119%; in assay [3], 119% (inactive); in assay [4] it was 85.9% (inactive); in assay [5] it was 90.5% (inactive); in assay [6] (setting [9]), 98.9%; in assay [6] (setting [10]), 90.5%. In addition, the Her2 level in assay [2] was 103% (inactive). The differential viability (reversal) in assay [6] (H69AR cells + 2 uM doxorubicin) was -8.41% (inactive). In addition, the values for the inhibition in assay [7] and in assay [8] were -2.95% (inactive) and 11.3% (inactive), respectively.
In the case of `CCc1ccc2c(CN(CC)Cc3nc4ccccc4c(=O)[nH]3)cc(=O)oc2c1`, the viability in assay [1] is 86%; in assay [3] it was 86% (inactive); in assay [4], 75.4% (inactive); in assay [5] it was 67.9% (inactive); in assay [6] (setting [9]), 31.7%; in assay [6] (setting [10]), 67.9%. Moreover, the Her2 level in assay [2] was 73.5% (inactive). The differential viability (reversal) in assay [6] (H69AR cells + 2 uM doxorubicin) was 36.3% (inactive). The inhibition in assay [7] is -1.32% (inactive); in assay [8] it was -7.27% (inactive).
Regarding `Cn1cnc(S(=O)(=O)Nc2ccc(C(F)(F)F)cc2)c1`, the viability in assay [1] was 86%; in assay [3] it was 86% (inactive); in assay [4] it was 105% (inactive); in assay [5], 91.7% (inactive); in assay [6] (setting [9]) it was 85.4%; in assay [6] (setting [10]) it was 91.7%. Further, the Her2 level in assay [2] is 98.5% (inactive). The differential viability (reversal) in assay [6] (H69AR cells + 2 uM doxorubicin) is 6.29% (inactive). Further, the inhibition is 1.41% (inactive) in assay [7] and -11.7% (inactive) in assay [8].
As to `CN(CCC#N)C(=O)COC(=O)c1ccc(Cl)c(S(N)(=O)=O)c1`, the viability in assay [1] was 104%; in assay [3], 104% (inactive); in assay [4], 106% (inactive); in assay [5], 95.9% (inactive); in assay [6] (setting [9]) it was 88.8%; in assay [6] (setting [10]), 95.9%. In assay [2], the Her2 level was 97.5% (inactive). Further, the differential viability (reversal) in assay [6] (H69AR cells + 2 uM doxorubicin) was 7.13% (inactive). In addition, the inhibition in assay [7] was -4.93% (inactive); in assay [8] it was 3.71% (inactive).
`Cc1cc(C)cc(-n2nnc(C(=O)NCc3ccco3)c2N)c1`: the viability is 101% in assay [1]; 101% (inactive) in assay [3]; 89.4% (inactive) in assay [4]; 88.5% (inactive) in assay [5]; 93.2% in assay [6] (setting [9]); 88.5% in assay [6] (setting [10]). Also, in assay [2], the Her2 level is 82% (inactive). Moreover, the differential viability (reversal) in assay [6] (H69AR cells + 2 uM doxorubicin) was -4.65% (inactive). Moreover, the inhibition is -0.14% (inactive) in assay [7] and -4.92% (inactive) in assay [8].
Turning to `CCOc1ccc(NC(=O)CN2CCN(CC(=O)Nc3ccc(F)c(F)c3)CC2)cc1`, the viability is 95% in assay [1]; 95% (inactive) in assay [3]; 89.3% (inactive) in assay [4]; 79.8% (inactive) in assay [5]; 57.1% in assay [6] (setting [9]); 79.8% in assay [6] (setting [10]). In assay [2], the Her2 level is 102% (inactive). The differential viability (reversal) in assay [6] (H69AR cells + 2 uM doxorubicin) is 22.7% (inactive). Besides, the inhibition in assay [7] is -3.6% (inactive); in assay [8], 4.92% (inactive).
In the case of `Cc1nc(-c2cccc(N)c2)cs1`, the viability in assay [1] was 103%; in assay [3] it was 103% (inactive); in assay [4], 84.3% (inactive); in assay [5] it was 103% (inactive); in assay [6] (setting [9]) it was 96.8%; in assay [6] (setting [10]), 103%. The Her2 level in assay [2] is 94.5% (inactive). In addition, the differential viability (reversal) in assay [6] (H69AR cells + 2 uM doxorubicin) was 6.14% (inactive). In addition, the values for the inhibition in assay [7] and in assay [8] were -1.33% (inactive) and -2.3% (inactive), respectively.
Take `c1cc(-c2nc3ccccc3o2)nc(-c2nc3ccccc3o2)c1`: the viability is 122% in assay [1]; 122% (inactive) in assay [3]; 90.9% (inactive) in assay [4]; 87.6% (inactive) in assay [5]; 80.2% in assay [6] (setting [9]); 87.6% in assay [6] (setting [10]). The Her2 level in assay [2] is 94.5% (inactive). Also, the differential viability (reversal) in assay [6] (H69AR cells + 2 uM doxorubicin) was 7.43% (inactive). The values for the inhibition in assay [7] and in assay [8] were -4.21% (inactive) and 1.83% (inactive), respectively.
